Results as given in ChEMBL document CHEMBL5724801, “EUbOPEN Chemogenomics Library - Multiplex” (2024).
“And” between values parts separate entries of the source, which are not always exact repeats. Equal values may be shown once.

Tested on: Fibroblast
Test: Multiplex assay against human fibroblast
Assay type: toxicity, cell-based
In short: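 Compound was added to live cells that had been stained at seeding with Hoechst33342, BioTracker Green Microtubule Cytoskeleton Dye, MitoTracker Red and Annexin V Alexa Fluor 680, and imaging followed on a CQ1 microscope at 37°C and 5% CO2. CellPathfinder machine-learning gating divided cells into Hoechst high-intensity objects or normal cells, normal cells into healthy, pyknosed or fragmented nuclei, and pyknosed cells into mitotic or apoptotic. Tubulin, mitochondrial-mass and membrane-permeability phenotypes are per cents of healthy-nucleus cells.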

[1] = 12 h, 1 µM, compound concentration 1 uM
[2] = 12 h, 10 µM, compound concentration 10 uM
[3] = 24 h, 1 µM, compound concentration 1 uM
[4] = 24 h, 10 µM, compound concentration 10 uM
[5] = 48 h, 1 µM, compound concentration 1 uM
[6] = 48 h, 10 µM, compound concentration 10 uM

CN1CCC(C(=O)c2cccc(NC(=O)c3c(F)cc(F)cc3F)n2)CC1
Population Apoptotic (%) [1]: 28% and 40%
Population Fragmented Nuclei (%) [1]: 16% and 28%
Population Healthy Nuclei (%) [1]: 64% and 53%
Population Hoechst High Intensity Objects (%) [1]: 3% and 2%
Population Membrane Permeable-Phenotype (%) [1]: 1% and 5%
Population Mitochondria Different-Phenotype (%) [1]: 4% and 10%
Population Mitotic Cells (%) [1]: 71% and 60%
Population Normal (%) [1]: 96% and 97%
Population Pyknosed Nuclei (%) [1]: 18%
Population Tubulin-Different-Phenotype (%) [1]: 28% and 43%
Total Cell Count [1]: 153 and 142
Population Apoptotic (%) [2]: 32% and 36%
Population Fragmented Nuclei (%) [2]: 12% and 23%
Population Healthy Nuclei (%) [2]: 74% and 54%
Population Hoechst High Intensity Objects (%) [2]: 4%
Population Membrane Permeable-Phenotype (%) [2]: 1% and 6%
Population Mitochondria Different-Phenotype (%) [2]: 7% and 6%
Population Mitotic Cells (%) [2]: 67% and 63%
Population Normal (%) [2]: 95%
Population Pyknosed Nuclei (%) [2]: 13% and 22%
Population Tubulin-Different-Phenotype (%) [2]: 42% and 63%
Total Cell Count [2]: 266 and 142
Population Apoptotic (%) [3]: 45% and 40%
Population Fragmented Nuclei (%) [3]: 12% and 34%
Population Healthy Nuclei (%) [3]: 74% and 43%
Population Hoechst High Intensity Objects (%) [3]: 1%
Population Membrane Permeable-Phenotype (%) [3]: 0% and 6%
Population Mitochondria Different-Phenotype (%) [3]: 2% and 10%
Population Mitotic Cells (%) [3]: 55% and 59%
Population Normal (%) [3]: 98%
Population Pyknosed Nuclei (%) [3]: 12% and 21%
Population Tubulin-Different-Phenotype (%) [3]: 21% and 45%
Total Cell Count [3]: 156 and 148
Population Apoptotic (%) [4]: 54% and 37%
Population Fragmented Nuclei (%) [4]: 13% and 30%
Population Healthy Nuclei (%) [4]: 71% and 50%
Population Hoechst High Intensity Objects (%) [4]: 3% and 2%
Population Membrane Permeable-Phenotype (%) [4]: 0% and 5%
Population Mitochondria Different-Phenotype (%) [4]: 6% and 8%
Population Mitotic Cells (%) [4]: 45% and 62%
Population Normal (%) [4]: 96% and 97%
Population Pyknosed Nuclei (%) [4]: 14% and 19%
Population Tubulin-Different-Phenotype (%) [4]: 37% and 65%
Total Cell Count [4]: 258 and 153
Population Apoptotic (%) [5]: 71% and 56%
Population Fragmented Nuclei (%) [5]: 16% and 42%
Population Healthy Nuclei (%) [5]: 74% and 46%
Population Hoechst High Intensity Objects (%) [5]: 3% and 2%
Population Membrane Permeable-Phenotype (%) [5]: 0% and 5%
Population Mitochondria Different-Phenotype (%) [5]: 1% and 5%
Population Mitotic Cells (%) [5]: 28% and 43%
Population Normal (%) [5]: 96% and 97%
Population Pyknosed Nuclei (%) [5]: 8% and 10%
Population Tubulin-Different-Phenotype (%) [5]: 25% and 67%
Total Cell Count [5]: 164 and 156
Population Apoptotic (%) [6]: 71% and 54%
Population Fragmented Nuclei (%) [6]: 17% and 36%
Population Healthy Nuclei (%) [6]: 71% and 55%
Population Hoechst High Intensity Objects (%) [6]: 5% and 3%
Population Membrane Permeable-Phenotype (%) [6]: 0% and 3%
Population Mitochondria Different-Phenotype (%) [6]: 7% and 3%
Population Mitotic Cells (%) [6]: 28% and 45%
Population Normal (%) [6]: 94% and 96%
Population Pyknosed Nuclei (%) [6]: 10% and 7%
Population Tubulin-Different-Phenotype (%) [6]: 40% and 69%
Total Cell Count [6]: 272 and 152

CCc1nn2c(C)cc(C)nc2c1Cc1ccc(-c2nnc(C3CCNCC3)o2)cc1
Population Apoptotic (%) [1]: 34% and 45%
Population Fragmented Nuclei (%) [1]: 17% and 19%
Population Healthy Nuclei (%) [1]: 63% and 46%
Population Hoechst High Intensity Objects (%) [1]: 2% and 6%
Population Membrane Permeable-Phenotype (%) [1]: 2%
Population Mitochondria Different-Phenotype (%) [1]: 5% and 13%
Population Mitotic Cells (%) [1]: 65% and 54%
Population Normal (%) [1]: 97% and 93%
Population Pyknosed Nuclei (%) [1]: 19% and 33%
Population Tubulin-Different-Phenotype (%) [1]: 35% and 62%
Total Cell Count [1]: 153 and 167
Population Fragmented Nuclei (%) [2]: 19% and 38%
Population Healthy Nuclei (%) [2]: 62% and 44%
Population Hoechst High Intensity Objects (%) [2]: 5% and 3%
Population Membrane Permeable-Phenotype (%) [2]: 0% and 5%
Population Mitochondria Different-Phenotype (%) [2]: 19% and 14%
Population Mitotic Cells (%) [2]: 48% and 85%
Population Normal (%) [2]: 94% and 96%
Population Pyknosed Nuclei (%) [2]: 18% and 17%
Population Tubulin-Different-Phenotype (%) [2]: 72% and 79%
Total Cell Count [2]: 188 and 162
Population Apoptotic (%) [3]: 52% and 56%
Population Fragmented Nuclei (%) [3]: 17% and 26%
Population Healthy Nuclei (%) [3]: 68% and 49%
Population Hoechst High Intensity Objects (%) [3]: 1% and 7%
Population Membrane Permeable-Phenotype (%) [3]: 0% and 6%
Population Mitotic Cells (%) [3]: 47% and 43%
Population Normal (%) [3]: 98% and 92%
Population Pyknosed Nuclei (%) [3]: 13% and 23%
Population Tubulin-Different-Phenotype (%) [3]: 35% and 65%
Total Cell Count [3]: 153 and 177
Population Apoptotic (%) [4]: 53% and 56%
Population Fragmented Nuclei (%) [4]: 17% and 40%
Population Healthy Nuclei (%) [4]: 64% and 42%
Population Hoechst High Intensity Objects (%) [4]: 9% and 3%
Population Membrane Permeable-Phenotype (%) [4]: 0% and 11%
Population Mitochondria Different-Phenotype (%) [4]: 22% and 16%
Population Mitotic Cells (%) [4]: 46% and 44%
Population Normal (%) [4]: 90% and 96%
Population Pyknosed Nuclei (%) [4]: 17%
Population Tubulin-Different-Phenotype (%) [4]: 79% and 80%
Total Cell Count [4]: 185 and 151
Population Apoptotic (%) [5]: 76% and 62%
Population Fragmented Nuclei (%) [5]: 21% and 30%
Population Healthy Nuclei (%) [5]: 70% and 54%
Population Hoechst High Intensity Objects (%) [5]: 4%
Population Membrane Permeable-Phenotype (%) [5]: 1% and 3%
Population Mitochondria Different-Phenotype (%) [5]: 2% and 12%
Population Mitotic Cells (%) [5]: 23% and 37%
Population Normal (%) [5]: 95%
Population Pyknosed Nuclei (%) [5]: 7% and 14%
Population Tubulin-Different-Phenotype (%) [5]: 32% and 54%
Total Cell Count [5]: 172 and 168
Population Apoptotic (%) [6]: 84% and 54%
Population Fragmented Nuclei (%) [6]: 23% and 45%
Population Healthy Nuclei (%) [6]: 62% and 47%
Population Hoechst High Intensity Objects (%) [6]: 9% and 2%
Population Membrane Permeable-Phenotype (%) [6]: 0% and 2%
Population Mitochondria Different-Phenotype (%) [6]: 16% and 17%
Population Mitotic Cells (%) [6]: 15% and 45%
Population Normal (%) [6]: 90% and 97%
Population Pyknosed Nuclei (%) [6]: 13% and 7%
Population Tubulin-Different-Phenotype (%) [6]: 73% and 78%
Total Cell Count [6]: 208 and 161

N[C@](CC1c2ccccc2Oc2ccccc21)(C(=O)O)[C@H]1C[C@@H]1C(=O)O
Population Apoptotic (%) [1]: 44% and 58%
Population Fragmented Nuclei (%) [1]: 12% and 18%
Population Healthy Nuclei (%) [1]: 73% and 59%
Population Hoechst High Intensity Objects (%) [1]: 4% and 1%
Population Membrane Permeable-Phenotype (%) [1]: 0% and 7%
Population Mitochondria Different-Phenotype (%) [1]: 1%
Population Mitotic Cells (%) [1]: 56% and 41%
Population Normal (%) [1]: 95% and 98%
Population Pyknosed Nuclei (%) [1]: 13% and 21%
Population Tubulin-Different-Phenotype (%) [1]: 27% and 37%
Total Cell Count [1]: 189 and 113
Population Apoptotic (%) [2]: 50% and 26%
Population Fragmented Nuclei (%) [2]: 13% and 20%
Population Healthy Nuclei (%) [2]: 66% and 59%
Population Hoechst High Intensity Objects (%) [2]: 1% and 7%
Population Membrane Permeable-Phenotype (%) [2]: 2% and 0%
Population Mitochondria Different-Phenotype (%) [2]: 2% and 7%
Population Mitotic Cells (%) [2]: 50% and 73%
Population Normal (%) [2]: 98% and 92%
Population Pyknosed Nuclei (%) [2]: 20%
Population Tubulin-Different-Phenotype (%) [2]: 22% and 33%
Total Cell Count [2]: 203 and 119
Population Apoptotic (%) [3]: 68% and 33%
Population Fragmented Nuclei (%) [3]: 12% and 27%
Population Healthy Nuclei (%) [3]: 73% and 49%
Population Hoechst High Intensity Objects (%) [3]: 2% and 4%
Population Membrane Permeable-Phenotype (%) [3]: 2% and 6%
Population Mitochondria Different-Phenotype (%) [3]: 2% and 1%
Population Mitotic Cells (%) [3]: 32% and 66%
Population Normal (%) [3]: 97% and 95%
Population Pyknosed Nuclei (%) [3]: 13% and 22%
Population Tubulin-Different-Phenotype (%) [3]: 25% and 44%
Total Cell Count [3]: 183 and 123
Population Apoptotic (%) [4]: 57% and 35%
Population Fragmented Nuclei (%) [4]: 10% and 18%
Population Healthy Nuclei (%) [4]: 68% and 66%
Population Hoechst High Intensity Objects (%) [4]: 1% and 2%
Population Membrane Permeable-Phenotype (%) [4]: 1%
Population Mitochondria Different-Phenotype (%) [4]: 3% and 4%
Population Mitotic Cells (%) [4]: 42% and 64%
Population Normal (%) [4]: 98% and 97%
Population Pyknosed Nuclei (%) [4]: 20% and 15%
Population Tubulin-Different-Phenotype (%) [4]: 30% and 34%
Total Cell Count [4]: 193 and 113
Population Apoptotic (%) [5]: 62% and 23%
Population Fragmented Nuclei (%) [5]: 17% and 36%
Population Healthy Nuclei (%) [5]: 68% and 48%
Population Hoechst High Intensity Objects (%) [5]: 2% and 8%
Population Membrane Permeable-Phenotype (%) [5]: 0% and 9%
Population Mitochondria Different-Phenotype (%) [5]: 2% and 5%
Population Mitotic Cells (%) [5]: 37% and 76%
Population Normal (%) [5]: 97% and 91%
Population Pyknosed Nuclei (%) [5]: 14%
Population Tubulin-Different-Phenotype (%) [5]: 26% and 65%
Total Cell Count [5]: 189 and 125
Population Apoptotic (%) [6]: 45% and 27%
Population Fragmented Nuclei (%) [6]: 14% and 27%
Population Healthy Nuclei (%) [6]: 68% and 63%
Population Hoechst High Intensity Objects (%) [6]: 5% and 3%
Population Membrane Permeable-Phenotype (%) [6]: 1% and 2%
Population Mitochondria Different-Phenotype (%) [6]: 2%
Population Mitotic Cells (%) [6]: 54% and 72%
Population Normal (%) [6]: 94% and 96%
Population Pyknosed Nuclei (%) [6]: 16% and 9%
Population Tubulin-Different-Phenotype (%) [6]: 32% and 28%
Total Cell Count [6]: 198 and 115
